Laboratory results published in PMC6044759 (ACS Omega, 2018).
Counter-ions that a name gives are not always drawn.

Tests used:
MCF-7 cells = experiment: Live and dead assay by flow cytometry; assay type: cell-based, human; conditions: 15 nM, positive control, PI staining
In short: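 MCF-7 cells (0.8 × 10^6) were exposed to vehicle, 3 or 6 μM test compound, or 15 nM vinblastine (positive control) for 48 h. Cells were stained with propidium iodide and live and dead percentages were counted by flow cytometry. Values are mean ± SD of three experiments.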

[1] = cited from earlier work

| Structure (SMILES) | dead % (MCF-7 cells) | live % (MCF-7 cells) | Solubility in water [1] |
| --- | --- | --- | --- |
| CC[C@]1(O)C[C@@H]2CN(CCc3c([nH]c4ccccc34)[C@@](C(=O)OC)(c3cc4c(cc3OC)N(C)[C@H]3[C@@](O)(C(=O)OC)[C@H](OC(C)=O)[C@]5(CC)C=CCN6CC[C@]43[C@@H]65)C2)C1 [Vinblastine, Vinblastine sulfate] | 83 ± 6% | 18 ± 6% |  |
| COc1ccc(/C=C\c2cc(OC)c(OC)c(OC)c2)cc1O [CA-4, combretastatin A-4] |  |  | poorly soluble in water |
